Screening results from PubChem.
In the library only some 9.4% were active in any assay of this set; here they are far more common.
Beta cell apopt: beta cell apoptosis inhibition. INS-1E cytokine-induced death, ATP luminescence, 48 h; percent of positive-control rescue, neutral wells zero. protection from apoptosis, % (no concentration beside the values). 0.8% of 300,000 active;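 active = Every replicate reaches about 75%, or at least half do and their mean reaches it too, limit read from the data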;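 also: 0% = cytokine-treated negative control wells and 100% = positive control rescue; higher means more ATP so stronger rescue from cytokine killing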
L major viab: Leishmania major promastigote growth inhibition; AID 1063; Leishmania major promastigotes, resazurin fluorescence viability; inhibition, % at 10 µM; 9% of 200,000 active; in the data active = inhibition above about 50%;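 also: promastigotes grown with compound for 44 hours at 28 °C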
CSC inhib: cancer stem cell inhibition; cancer stem cell-like cells viability, luminescence; inhibition, % at 7.5 µM; 1.1% of 300,000 active; AID 2717; in the data active = inhibition above about 75%; tested in HMLE shEcad cells
T cruzi repl: T. cruzi replication inhibition. T. cruzi beta-gal in NIH3T3, luminescence, 90 h. inhibition, % (concentration not given with the values). 1.4% of 300,000 active;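 active = mean inhibition across valid replicates above about 55%, limit read from the data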;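 also: signal also drops with host cell toxicity which is not excluded here; 0% = plate median of DMSO wells and 100% = zero luminescence signal; higher percent means less beta-gal luminescence so fewer parasites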
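System: NIH/3T3 fibroblasts plus reporter T. cruzi. Medium: DMEM plus 2% FBS. Probe or stimulus: 5000 reporter trypomastigotes per well. Compound: single 50 nL compound addition per well in DMSO. Incubation: co-culture of at least 90 h after 3 h attachment. Detection: GalScreen β-gal luminescence, detergent lysis, 60 min. Evaluation: parasite load inhibition, %.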
Mdm2-MdmX inh: human Mdm2/MdmX binding inhibition. 3% of 330,000 active. SaOS-2 split-luciferase Mdm2/MdmX complementation, luminescence. inhibition, % at 8 µM. AID 485346. O15151+Q00987;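 active = inhibition of at least 50% at 8 µM in the primary screen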
Target sequence (O15151 whole entry, looked up): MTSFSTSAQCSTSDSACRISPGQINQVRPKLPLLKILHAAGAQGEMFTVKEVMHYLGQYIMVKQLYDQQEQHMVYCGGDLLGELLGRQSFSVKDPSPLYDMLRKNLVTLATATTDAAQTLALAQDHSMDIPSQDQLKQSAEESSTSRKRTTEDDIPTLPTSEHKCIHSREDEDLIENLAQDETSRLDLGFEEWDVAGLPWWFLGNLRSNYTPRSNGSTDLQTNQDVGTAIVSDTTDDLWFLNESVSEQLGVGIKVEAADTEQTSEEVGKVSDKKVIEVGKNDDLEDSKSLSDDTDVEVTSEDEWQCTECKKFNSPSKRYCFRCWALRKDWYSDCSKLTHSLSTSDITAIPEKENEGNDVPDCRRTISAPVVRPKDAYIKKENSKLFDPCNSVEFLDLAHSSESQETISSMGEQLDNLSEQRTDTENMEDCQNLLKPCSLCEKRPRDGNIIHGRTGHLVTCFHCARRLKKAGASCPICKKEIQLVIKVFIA
Target sequence (Q00987 whole entry, looked up): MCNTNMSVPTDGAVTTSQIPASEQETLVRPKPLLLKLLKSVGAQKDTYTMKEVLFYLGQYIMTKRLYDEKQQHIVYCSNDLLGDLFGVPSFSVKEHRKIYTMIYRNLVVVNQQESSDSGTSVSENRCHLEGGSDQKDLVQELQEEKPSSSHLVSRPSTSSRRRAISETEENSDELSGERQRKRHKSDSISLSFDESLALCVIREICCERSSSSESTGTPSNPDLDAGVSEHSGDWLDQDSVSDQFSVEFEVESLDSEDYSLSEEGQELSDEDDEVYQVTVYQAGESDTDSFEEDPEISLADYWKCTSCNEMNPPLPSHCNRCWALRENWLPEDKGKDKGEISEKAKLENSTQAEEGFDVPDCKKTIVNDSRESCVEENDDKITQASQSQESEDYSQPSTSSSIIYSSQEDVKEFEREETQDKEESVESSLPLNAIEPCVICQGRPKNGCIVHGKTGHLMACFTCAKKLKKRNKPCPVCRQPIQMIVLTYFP
SKKanGAS inh: SKKanGAS growth inhibition; S. pyogenes SKKanGAS, kanamycin growth, BacTiter-Glo, 6 h; inhibition, % at 7.5 µM; 1.3% of 300,000 active; AID 1662;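 active = mean replicate score, as percent of positive control median, at least 50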;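 also: strain carries kanamycin resistance gene driven by streptokinase promoter and grows in 40 µg/ml kanamycin; loss of luminescence reflects streptokinase promoter inhibition or plain growth inhibition; 0% = median of DMSO wells and 100% = positive control at its reference dose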
Mdm2-MdmX conf: human Mdm2/MdmX binding inhibition, confirmed; 55% of 10,000 active; AID 489028; shares compounds with Mdm2-MdmX inh; inhibition, % at 8 µM; luminescent assay; in the data active = inhibition above about 40%
Full FLuc ctr: inhibits full-length luciferase, flagging false Mdm2/MdmX hits; shares compounds with Mdm2-MdmX inh; SaOS-2 full-length luciferase counterscreen, luminescence; inhibition, % at 8 µM; 77% of 6,200 active;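 active = mean inhibition at 8 µM reaching about 37%, which flags the compound as non-specific, limit read from the data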;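 also: p53-null SaOS-2 cells with luciferase driven by a doxycycline-inducible promoter; compound on cells about two nights before reading with doxycycline added after day one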
* = called active by the depositor; ? = inconclusive; / = not tested or not shown.

SMILES	Beta cell apopt	L major viab	CSC inhib	T cruzi repl	Mdm2-MdmX inh	SKKanGAS inh	Mdm2-MdmX conf	Full FLuc ctr
CCc1nnc(NC(=O)CCC(=O)NC2CCCCCC2)s1	1	/	5	4	10	2	/	/
Cc1ccc(SCCNC(=O)/C=C/c2ccccc2Cl)cc1	-1	2	4	26	6	-1	/	/
C=CCC[C@@H](Cc1ccc(F)cc1)C(=O)OC[C@@H](Cc1c[nH]c2ccccc12)NC(=O)[C@H](CC=C)CC(=O)N(CCO)Cc1ccccc1	-5	/	/	/	94*	/	26	/
Cc1cc(C)c2cc(C#N)c(SCC(=O)Nc3ccc4c(c3)OCO4)nc2c1	6	/	5	1	80*	-2	5	/
COC(=O)CN=C1OC(=O)N2C(=O)C3=C4[C@@H](C[C@H]5C(=O)N(c6ccccc6)C(=O)[C@H]5[C@H]4[C@@]12Cc1ccccc1)[C@H]1C(=O)N(c2ccccc2)C(=O)[C@H]1[C@H]3C	-2	/	-2	-6	10	1	/	/
O=C(COc1ccccc1)Nc1cccc(-c2ccc(N3CCOCC3)nn2)c1	24	/	/	0	-72	4	/	/
CCOC(=O)COn1c(=O)c(-c2ccc(OC)c(OC)c2)[n+]([O-])c2ccccc21	28	8	-13	3	93*	6	29	/
COC(=O)c1ccc(C(=O)N(Cc2ccccc2)c2ccccc2)cc1	1	/	-2	8	47	4	/	/
Cc1ccsc1-c1nc(C(N)=O)c2[nH]c(=O)n(-c3ccc(Cl)cc3)c2n1	0	-10	1	-3	97*	-3	12	/
CCOc1ccccc1NC(=O)/C(C#N)=C/c1cccnc1	-11	/	-12	-7	25	10	/	/
COc1ccc2cc3cc(C(=O)Nc4ccccc4N4CCN(C)CC4)oc3nc2c1	23	100*	14	67*	101*	3	4	/
CCOc1cc(/C=N/NC(=O)Cc2ccc(C(F)(F)F)cc2[N+](=O)[O-])c(Br)cc1OC	17	-7	34	3	77*	4	55*	31
Cn1c(SCC(=O)O)nnc1-c1cccc(NC(=O)c2cccc3ccccc23)c1	-1	/	-2	-10	-31	4	/	/
Cc1ccc(C)c(NC(=O)CN2C(=O)NC(CCc3ccccc3)C2=O)c1 (centres undefined)	-3	/	3	/	13	/	/	/
O=C(Nc1cccc(-c2csc(Nc3ccc(Cl)cc3)n2)c1)c1cc([N+](=O)[O-])cc(C(F)(F)F)c1	32	/	108*	21	85*	?	28	/
CNC(=O)CN(c1cc(OCCOC)c(Cl)cc1Cl)S(=O)(=O)c1ccc(OC)cc1	-1	-1	6	5	57*	1	48*	79*
COc1cc(C2c3cc4c(cc3C(OC3OC5COC(c6cccs6)OC5C(O)C3O)C3COC(=O)C23)OCO4)cc(OC)c1O (centres undefined)	94*	/	101*	33	94*	42	88*	22
CC[C@]12c3[nH]c4ccccc4c3CCN1C(=O)C(CC(=O)NCc1ccc(OC)c(OC)c1)C[C@@H]2C(=O)N1CCN(C(=O)C2CC2)CC1 (some centres undefined)	0	/	/	/	7	/	/	/
CCc1ccc(CCC(=O)Nc2ncc(Cc3ccccc3Cl)s2)o1	10	-5	82*	-7	66*	-13	51*	80*
CC(=O)NC1C(=O)N=C(SCC(=O)Nc2cccc(Cl)c2)NC1=O (centres undefined)	-10	-9	-9	-22	2	2	/	/
N#CCC(=O)N/N=C/c1cc([N+](=O)[O-])ccc1N1CCOCC1	/	-8	-7	4	-3	4	/	/
C=CCn1c(O)c(N=NC(=S)Nc2ccccc2F)c2ccccc21	56	96*	2	49	76*	101*	57*	50*
Cc1c(C(=O)Nc2ccc(S(=O)(=O)N(C)C3CCN(C)CC3)cc2)oc2c(Cl)cccc12	/	/	11	59*	88*	-14	75*	64*
Cc1cc(C)n2nc(N)c(N=Nc3ccc4c(c3)OCO4)c2n1	4	-5	-5	18	57*	-7	-26	/
C/C(=N\NC(=O)c1ccc(Cl)cc1)c1ccccn1	105*	/	98*	61*	96*	87*	27	/
SMILES	Beta cell apopt	L major viab	CSC inhib	T cruzi repl	Mdm2-MdmX inh	SKKanGAS inh	Mdm2-MdmX conf	Full FLuc ctr
CC(CCc1ccccc1)NC(=O)Cc1cccs1 (centres undefined)	1	-4	6	-3	1	14	/	/
CCOC(=O)c1c(NC(=O)Cc2ccccc2)sc2c1CC(C)(C)NC2(C)C	-11	/	11	29	36	2	/	/
COc1ccc(C2=NOC(C(=O)NCc3ccc(F)cc3)C2)cc1OC (centres undefined)	21	-3	61	-24	44	6	/	/
COc1ccc(C(CC(=O)c2ccc(C)cc2)C(C#N)C#N)cc1OC (centres undefined)	-22	90*	73	-40	56*	-3	44*	47*
O=C(COC(=O)C1=COCCO1)Nc1cc(C(F)(F)F)ccc1Cl	-4	/	5	/	-28	/	/	/
Cc1cc(C(=O)OCC(=O)NCc2ccco2)c(C)n1-c1ccc(F)cc1	22	-5	56	-34	56*	-14	52*	66*
CSc1nc(Oc2ccc3ccccc3c2)c2ccccc2n1	6	47	-5	-1	55*	-19	7	/
COC(=O)C1=C(C)N(Cc2ccccc2)C(=S)N[C@H]1c1cccc(F)c1	6	/	1	-44	23	1	/	/
O=C1CSC(=S)N1Cc1cccnc1	9	100*	60	14	94*	9	80*	50*
CN(CC(=O)Nc1ccccc1Cl)C(=O)COC(=O)/C=C/c1cccc(C(F)(F)F)c1	1	/	/	/	-5	/	/	/
CCn1c(=O)c(C(C)=O)c(O)c2ccccc21	2	-2	-1	-8	-10	0	/	/
CCC(C)[C@H](NC(=O)N1CC(=O)Nc2ccccc21)C(=O)Nc1ccccc1C (some centres undefined)	/	/	-4	-12	67*	-1	64*	39*
O=C(CCCN1C(=O)S/C(=C\C=C\c2ccccc2)C1=O)Nc1ccc(O)cc1	-1	/	-2	2	53*	33	-1	/
CC1(C)C[C@H](O)[C@]2(CO)[C@H](O)C[C@]3(C)C(=CCC4[C@@]5(C)CC[C@H](O)C(C)(C)C5CC[C@]43C)[C@@H]2C1 (some centres undefined)	56	/	?	/	100*	/	28	/
O=C(/C(=C\c1ccccc1)c1nc2ccccc2[nH]1)c1ccc(Cl)cc1	3	100*	79*	37	100*	14	-54	/
COC(=O)C1=C(C(=O)OC)[C@@H]2Nc3ccccc3[C@@]23C[C@@H](C(=O)OC)N(C(=O)c2ccco2)C3=N1	-22	/	-15	-8	11	-3	/	/
CCOc1ccc(-n2nnnc2SCC(=O)NNC(=O)c2ccco2)cc1	-3	-2	-10	6	9	-9	/	/
Cc1nnsc1S(=O)(=O)c1ccccc1	-8	/	-17	-11	3	4	/	/
CCn1c(SCc2ccc(OC)c(F)c2)nc2ccccc2c1=O	-2	/	/	20	20	25	/	/
